Our source for the Ki, IC50 and LD50 values is ChEMBL document CHEMBL1129073, “Metabolically programmed polyamine analogue antidiarrheals” (J Med Chem, 1996).

In data set [1] the test system is L1210. Briefly: In vitro inhibition of uptake [3H]-spermidine in L1210 (murine leukemia) cells. The class given is functional, cell-based, Mus musculus.
Data set [2] concerns L1210. Briefly: Ability to competitively inhibit uptake of radiolabeled spermidine in L1210 cells. The data set is classed as functional, cell-based, Mus musculus. In short, it runs like this:
(§1)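 Murine L1210 leukemia cells in RPMI-1640 with 10% FBS and 1 mM aminoguanidine. Pellets washed in cold medium containing 1 mM SPD, dissolved in NaOH, scintillation counted. Ki from Lineweaver–Burke plots; Km(SPD) 2.1 μM; mean of ≥3 experiments.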

The subject of data set [3] is L1210. Briefly: Growth inhibitory activity of compound on L1210 cells after 96 hours. The class given is functional, cell-based. Particulars: Mus musculus, L1210, 96 h. The gist of the method:
(§2)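 Murine L1210 leukemia cells were kept in log-phase suspension in RPMI-1640 with 10% FBS, 2% HEPES-MOPS, 1 mM aminoguanidine and 1 mM L-glutamine at 37 °C under 5% CO₂. They were dosed at 0.5–1.0 × 10⁵ cells/mL with analogue in sterile water, 0.2 μm filtered. For the 96 h value, cells were reseeded at 48 h. Cells were counted electronically. IC50 is the concentration giving 50% of control growth, net of the inoculum.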

Data set [4] in a line: Acute toxicity was assessed after ip administration of a single dose of 325 mg/kg to a group of 5 female CD-1 mice. The data set is classed as organism-based. Set-up: dose 325 mg/kg, route intraperitoneal. Particulars: CD-1, mouse, in vivo.
A short description of data set [5]: Effect of Chronic compound treatment on polyamine homeostasis in mouse liver(total[N+]) total dose of 100 mg/kg. The class given is ADME, organism-based. Particulars: in vivo. The arrangement: dose 100 mg/kg. The gist of the method: (§3)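 Groups of three female CD-1 mice were given 20 mg/kg/day as a single daily ip injection for 5 days (total 100 mg/kg, 215.3 μmol/kg). Mice were sacrificed 24 h after the last dose. Liver and kidney perchloric acid extracts were dansylated and run on HPLC, quantified against calibration curves. [N+] equivalents = 2[diamine] + 3[triamine] + 4[tetraamine], in nequiv/g wet weight, ±SD.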

Data set [6] is described as follows: Effect of Chronic compound treatment on polyamine homeostasis in mouse kidney (total[N+]) at total dose of 100 mg/kg. The data set is classed as ADME, organism-based. The arrangement: dose 100 mg/kg. The note with it: in vivo. In short, it runs like this: as §3
The subject of data set [7] is L1210. As to the kind of experiment: Growth inhibitory activity of compound on L1210 cells after 48 hours. The class given is functional, cell-based. The note with it: Mus musculus, L1210, 48 h. The gist of the method: as §2
Data set [8] can be described thus: Effect of Chronic compound treatment on polyamine homeostasis in mouse kidney (native[N+]) at total dose of 100 mg/kg. Particulars: in vivo. The arrangement: dose 100 mg/kg. The class given is ADME, organism-based. In short, it runs like this:
as §3

For data set [9], the system named is L1210. As to the kind of experiment: Ability to competitively inhibit radioligand spermidine transport in L1210 cells. The data set is classed as functional, cell-based, Mus musculus. In short, it runs like this: as §1
Data set [10] in a line: Effect of Chronic compound treatment on polyamine homeostasis in mouse liver (native[N+]) total dose of 100 mg/kg. The data set is classed as ADME, organism-based. Set-up: dose 100 mg/kg. Particulars: in vivo. In short, it runs like this:
as §3

The nature of data set [11]: Effect of Chronic compound treatment on polyamine homeostasis in mouse liver (native[N+]) at total dose of 90 mg/kg. The data set is classed as ADME, organism-based. Set-up: dose 90 mg/kg. The note with it: in vivo. The gist of the method: (§4)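 Groups of three female CD-1 mice were dosed at 15 mg/kg/day for 6 days (total 90 mg/kg, 208.3 μmol/kg). Mice were sacrificed 1 day after the final dose. Liver and kidney perchloric acid extracts were dansylated and analysed by HPLC against calibration standards. [N+] equivalents = 2[diamine] + 3[triamine] + 4[tetraamine], in nequiv/g wet weight, ±SD.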

Data set [12] in a line: Effect of Chronic compound treatment on polyamine homeostasis in mouse liver(total[N+]) at total dose of 90 mg/kg. The data set is classed as ADME, organism-based. Set-up: dose 90 mg/kg. The note with it: in vivo. The gist of the method:
as §4

Data set [13] in a line: Effect of Chronic compound treatment on polyamine homeostasis in mouse kidney (native[N+]) at total dose of 90 mg/kg. The data set is classed as ADME, organism-based. The arrangement: dose 90 mg/kg. The note with it: in vivo. The gist of the method: as §4
The subject of data set [14] is L1210 (Mus musculus). As to the kind of experiment: Growth inhibitory activity of compound on L1210 cells after 96 hours. Particulars: L1210, 96 h.

One may read the Ki as the dissociation constant of the complex between target and ligand, obtained from inhibition or displacement. Lower therefore signals a stronger hold on the target. In the case of `CCNCCCCNC1CCC(NCCCCNCC)CC1` (stereo unspecified), in [1], the affinity corresponds to a Ki of 3.5 µM.

`c1cc(CNCCCCNCc2ccncc2)ccn1` yielded a Ki in data set [1] greater than 500 µM.

For the compound `CCNCCCNC1CCC(NCCCNCC)CC1` (stereo unspecified), in data set [1], the Ki was 7.9 µM. That is a single-digit micromolar value.

Take `C(CCNCCCCNC12CC3CC(CC(C3)C1)C2)CNCCCCNC12CC3CC(CC(C3)C1)C2`: in data set [2], the Ki was 2 µM.

Take `C(CNC1CCNCC1)CNC1CCNCC1`: in data set [1], the Ki worked out at 60.5 µM.

Regarding `C(CCNCCC1CCNCC1)CNCCC1CCNCC1`, the Ki in data set [1] came out at 18.1 µM.

In data set [1], `c1cc(NCCCNc2ccncc2)ccn1` showed a Ki greater than 500 µM.

A word on the IC50: it is the concentration that inhibits the measured activity by half. In general, LD50 refers to the dose at which mortality reaches 50%. A high value points to a less toxic substance. With `CCNCCC(O)CNCCCCNCC(O)CCNCC` (stereo unspecified), the IC50 amounted to 0.05 µM in [3] and 0.6 µM in [7]. Moreover, the LD50 in [4] was 325 mg/kg; in data set [5], 6706 mg/kg; in data set [6] it was 5427 mg/kg; in data set [8], 3251 mg/kg; in data set [10], 6118 mg/kg. Besides, the Ki in data set [9] came out at 1.8 µM.

In data set [4], `CCNCCCNCCCNCCCNCC` [BIS(ETHYL)NORSPERMINE] displayed an LD50 of 325 mg/kg.

Take `CCNCCCCNCCCCNCCCCNCC` [DIETHYLHOMOSPERMINE]: the LD50 amounted to 5506 mg/kg in data set [11], 325 mg/kg in [4], 7806 mg/kg in [12] and 1560 mg/kg in data set [13]. The compound also returned an IC50 in [14] of 0.05 µM.
